The list is not random: actives were taken first. Their share in the collection is about 2.2%.
FLuc stim CS: firefly luciferase counter-screen for stimulation assays | 200,000 tested, under 10 active | ATPlite luciferase biochemical, luminescence, 10 min; 0 = ATP-free wells, 1 = DMSO control | P08659 | AID 1027 | activation factor at 10 µM;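 active means luciferase activation factor, scaled between plate controls, of at least 2 with compound at 10 µM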
Target sequence (P08659 whole entry, looked up): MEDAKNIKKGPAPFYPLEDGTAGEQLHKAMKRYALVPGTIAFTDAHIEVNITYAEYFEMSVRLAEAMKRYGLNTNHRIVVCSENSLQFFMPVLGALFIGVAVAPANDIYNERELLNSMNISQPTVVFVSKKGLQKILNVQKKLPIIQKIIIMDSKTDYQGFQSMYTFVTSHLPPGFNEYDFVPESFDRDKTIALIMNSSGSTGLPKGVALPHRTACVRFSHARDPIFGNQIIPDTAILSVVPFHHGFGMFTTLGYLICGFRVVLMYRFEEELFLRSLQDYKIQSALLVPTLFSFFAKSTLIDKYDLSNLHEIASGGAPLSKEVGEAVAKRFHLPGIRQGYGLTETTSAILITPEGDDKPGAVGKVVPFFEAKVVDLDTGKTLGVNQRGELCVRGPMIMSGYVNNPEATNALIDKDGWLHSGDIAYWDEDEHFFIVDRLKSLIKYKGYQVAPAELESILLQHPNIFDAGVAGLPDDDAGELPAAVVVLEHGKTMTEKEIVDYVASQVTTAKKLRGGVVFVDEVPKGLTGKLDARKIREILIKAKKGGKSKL
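System: luciferase plus luciferin reagent, cell-free; medium: PBS as buffer for the ATP substrate; dosing: test compounds dosed from 2 mM stocks in 100% DMSO; timing: 10 min post-reagent at room temperature; measured by: luminescence measurement of luciferase light output; evaluation: luciferase activation, seen as luminescence increase over controls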
PPC-1+TRAIL kill: compounds killing PPC-1 cancer cells with TRAIL present (potentiator screen, no TRAIL-free arm). PPC-1 cells + TRAIL, ATPLite viability luminescence. cell killing (% activity), % at 4 µM or 5 µM. actives 0.41% (n = 220,000). AID 1443;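 active means cell killing above 50% in the first pass at 4 µM, then a duplicate retest at 5 µM averaging 50% or more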;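 further: plate controls were cells with TRAIL plus DMSO for no effect and medium-only wells lacking cells for full effect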
APP 5'UTR act: activates APP 5'UTR luciferase reporter; SH-SY5Y APP 5'UTR luciferase reporter, luminescence; zero percent = DMSO vehicle wells; activation, % at 2 µM; actives 1% (n = 190,000);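 active means activation above a set limit, based on mean plus 3 SD of controls, cut at about 140% in these data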
FLuc inhib CS: inhibits firefly luciferase, flagging false hits in luciferase inhibition screens. inhibition, % at 10 µM. ATPLite firefly luciferase biochemical luminescence, 10 min. actives 1.5% (n = 200,000). P08659. AID 1006;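 active means inhibition above about 50% when tested at 10 µM, limit read from the data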
TRAIL sens C8: caspase-8 TRAIL sensitization | NB7+C8 cells + TRAIL, ATPlite viability luminescence | inhibition (viability loss, TRAIL sensitization), % at 10 µM | actives 1% (n = 360,000) | AID 624354;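 active means compounds causing at least 50% loss of cell viability in the single-dose screen, relative to plate controls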
NF-kB neuron act: raises NF-kB expression in human neuronal cells | fold change at 12.5 µM | actives 1.6% (n = 190,000) | AID 1239 | NF-kB reporter expression; stronger effect = higher value; in the data active means fold change above about 3.3
Active calls of the source: *; / = no result shown.

SMILES	FLuc stim CS	PPC-1+TRAIL kill	APP 5'UTR act	FLuc inhib CS	TRAIL sens C8	NF-kB neuron act
O=C(O)c1cc(-c2c[nH]c3ccccc23)nc2cc3ccccc3cc12	/	22.0	/	/	51.7*	/
O=C(O)CSc1cc(NS(=O)(=O)c2ccc(Br)cc2)c2ccccc2c1O	/	/	/	/	48.2*	/
CC(C)(C)OC(=O)NCCCCCNC(=O)c1[nH]cnc1C(=O)N[C@@H](Cc1ccccc1)C(=O)OC(C)(C)C	/	/	/	/	-2.0	/
O=C(Cc1cccs1)Nc1nc2ccccc2s1	0.9	21.4	59.9	9.7	-3.0	4.23*
CN(C)c1cccc(/C=C(\C#N)c2ccccc2)c1	/	6.1	/	/	49.5*	/
CCOC(=O)C1(CCc2ccccc2)CCN(C(=O)CN2CCOC2=O)CC1	1	-4.0	-3.1	-3.6	-5.5	1.94
COc1cccc2cc(-c3nc(-c4cccs4)cs3)c(=O)oc12	1	-0.1	104.9	-1.3	22.1	1.26
C/C=C/c1cccc(-c2nc(C(=O)NC3CCC3)cc3c2[C@@H](CCO)N(S(=O)C(C)(C)C)C3)c1 (stereo partly specified)	/	/	/	/	6.5	/
O=C1/C(=C\c2ccc(O)c(O)c2)SC(=S)N1Cc1ccccc1	/	/	/	/	46.0	/
CCOC(=O)C1=C(COC(=O)/C=C/c2ccc(OC)cc2OC)NC(=O)NC1C (stereo unspecified)	/	/	/	/	9.1	/
COC(=O)[C@]1(C)N[C@H](CN(C)S(=O)(=O)c2ccc(C(F)(F)F)cc2)[C@@H]2C(=O)N(C)C(=O)[C@@H]21	/	/	/	/	-1.8	/
Cc1nnc(-c2cnn(C)c2N)n1CCCN1CCOCC1	1.1	3.8	6.5	-6.1	2.5	1.11
O=Cc1cn(-c2ccccc2)nc1-c1ccccc1	/	/	/	/	13.8	/
CC(=Nc1ccccc1)c1sc2ccccc2c1O	0.4	30.0	132.5	60.8*	34.6	6.31*
COc1ccc(OCC(O)CN2CC(C)OC(C)C2)cc1 (stereo unspecified)	/	/	/	/	-10.7	/
Cc1cc(C(=O)COC(=O)c2ccc(Cl)c(S(N)(=O)=O)c2)c(C)n1CC1CCCO1 (stereo unspecified)	/	/	/	/	42.1	/
CC(=O)NCC(=O)NC1CC(C)(C)Cc2c1cnn2-c1ccccc1 (stereo unspecified)	/	/	/	/	1.0	/
CN(C)c1ccc(N=c2sc3ccccc3n2C)cc1	0.8	11.0	73.7	16.1	4.0	4.6*
CC1=NN(c2nc(N)nc(/C(C#N)=C/c3ccc([N+](=O)[O-])o3)n2)C(C)(C)C1	/	/	/	/	79.5*	/
O=C(CSc1ccccc1)Nc1ccc2c(c1)OCCO2	/	/	/	/	39.7	/
Cc1cccc(-c2nc(C#N)c(NC3CCCCC3)o2)c1	0.8	12.2	136.5*	23.1	26.9	2.84
Cc1ccc(N2CS(=O)(=O)/C(=C/N(C)C)C2=O)cc1	0.4	46.7	99.1	56.6*	24.8	1.85
CCOC(=O)c1cnc2c(-c3ccc(Cl)cc3)cnn2c1C	0.4	/	111.4	57.2*	51.2*	2.42
CC1=CC(=C2C(=O)c3ccccc3C2=O)C=C(C)N1Cc1ccco1	0.6	-15.9	128.3	38.2	35.4	4.63*
CN=C1S/C(=C\c2cccn2-c2cccc(Br)c2)C(=O)N1C	/	/	4.3	/	/	/
SMILES	FLuc stim CS	PPC-1+TRAIL kill	APP 5'UTR act	FLuc inhib CS	TRAIL sens C8	NF-kB neuron act
Oc1ccc(/C=N/Nc2ncc(Br)cn2)c(O)c1	0.8	17.8	18.8	17.9	51.5*	5.01*
Cc1ccc(S(=O)(=O)c2nnn3c2nc(NC2CCN(Cc4ccccc4)CC2)c2ccccc23)cc1C	/	/	/	/	88.4*	/
N/C(=N\OC(=O)c1ccco1)c1ccc(Cl)cc1	0.7	3.3	158.4*	34.5	-6.3	1.1
Cc1cc(N/N=C/c2ccccc2)nc(NCc2ccccc2)n1	0.2	30.7	34.2	76.1*	54.8*	0.95
O=C(O)c1cc(N2CCOCC2)nc2ccccc12	/	/	/	/	5.7	/
Cc1cc(-c2ccccc2)nc(N/N=C/c2ccc(N(C)C)cc2)n1	/	/	/	/	15.0	/
COC(=O)[C@]1(C)CCC[C@@]2(C)C3CC[C@@]4(C)C[C@]3(CCC21)CC(=O)N4 (stereo partly specified)	/	/	/	/	-6.4	/
Cc1c(C(=O)/C=C/c2cccs2)oc2ccc(F)cc12	0.2	17.7	-8.9	84.5*	12.1	2.59
CC1=C(C(=O)N2CCOCC2)CC(CC(=O)NCCCCc2ccccc2)C(=O)N1CCC1=CCCCC1 (stereo unspecified)	/	/	/	/	-2.7	/
N/C(=N\OC(=O)c1cccc(F)c1)c1ccccc1	0.1	19.5	94.2	91.1*	74.2*	2.41
CCC(C)c1ccc(NC(=O)Nc2cccnc2)cc1 (stereo unspecified)	/	/	/	/	48.8*	/
O=C(Nc1ccc(Cl)c(Cl)c1)OCCNC(=O)c1ccncc1	1	14.7	-20.4	-4.2	1.8	1.22
CC(C)S(=O)(=O)N1CCCC(C(=O)c2cccc(Cl)c2)C1 (stereo unspecified)	1	12.8	-2.3	-4.5	-2.8	1.04
COc1cccc(NC(=O)Nc2ccc3nc(C)c(C)nc3c2)c1	/	/	/	/	3.3	/
CCCOc1ccc(-c2nnc(-c3cccs3)o2)cc1	0.6	2.4	46.4	40.4	32.2	5.17*
Cc1ccc(/C(N)=N/OC(=O)c2ccc3ccccc3c2)cc1	/	/	/	/	90.3*	/
Cc1cc(-c2ccccc2)nc(N/N=C/c2ccccc2)n1	/	/	/	/	65.4*	/
c1ccc(-n2cnc3cc(NCc4cccs4)ccc32)cc1	0.8	16.0	205.3*	22.5	-1.7	0.72
O=C1CC(c2ccc(Cl)cc2)Oc2ccc(Cl)cc21 (stereo unspecified)	/	/	/	/	14.0	/
CNC(=O)COC(=O)c1ccc(-c2nc3ccccc3s2)s1	0.2	66.3*	23.1	80.8*	11.3	2.75
COc1ccc(OC)c(-c2csc(NC(=O)CSc3nnnn3C)n2)c1	/	/	/	/	3.8	/
Cc1ccc(S(=O)(=O)CCC(=O)OCC(=O)Nc2ccc(N3CCOCC3)cc2)cc1	/	/	/	/	4.8	/
CC1Cc2cccc3ccc(=O)n(c23)C1 (stereo unspecified)	/	/	/	/	-1.6	/
COC(=O)C1=C(C)NC(C)=C(C(=O)OC)C1C(=O)OCc1nnc(-c2ccccc2Cl)o1	/	/	/	/	4.4	/
CCCOc1ccc(/C=N/Nc2ccccc2[N+](=O)[O-])c(O)c1	0.8	17.7	172.7*	22.1	41.8	0.86
SMILES	FLuc stim CS	PPC-1+TRAIL kill	APP 5'UTR act	FLuc inhib CS	TRAIL sens C8	NF-kB neuron act
O=C(Nc1ccc2c(c1)CCC2)c1ccccc1F	0.4	6.1	183.3*	61.9*	56.7*	8.26*
CN(C)c1nc(Cl)nc2c1nc(Cl)n2C1CCCCO1 (stereo unspecified)	/	/	/	/	-13.9	/
CC1CCc2nc(NC(=O)C3CCCO3)sc2C1 (stereo unspecified)	0.5	30.3	172.2*	48.2	40.8	3.51*
Clc1ccc(-c2cc(CSc3ccccc3)on2)cc1	1	19.2	/	4.3	7.2	6.18*
Cc1nc2ccc(-c3nc4ccc(N)cc4[nH]3)cc2[nH]1	0.2	47.4	10.6	78.1*	37.9	0.7
CCOc1ccccc1N(CC(=O)Nc1ccccc1C(=O)N1CCCC1)S(C)(=O)=O	/	/	/	/	1.6	/
Cc1cc2nc(-c3ccc(SCC(=O)N4CCc5ccccc54)nc3)[nH]c2cc1C	0.2	44.6	110.0	82.1*	81.2*	1.5
Cc1ccc(/C(N)=N/OC(=O)c2ccc(C)cc2Cl)cc1	0.3	62.1*	161.9*	73.4*	70.5*	1.63
